Measurements pooled from the literature.
Lines come from different studies, so protocols differ.

CC1=C(O)C(=O)C=C2C1=CC=C1[C@@]2(C)CC[C@@]2(C)[C@@H]3C[C@](C)(C(=O)OCCCCCCCO)CC[C@]3(C)CC[C@]12C — IC50 (AGS; cell growth or viability; MTT; 48 h): 410 nM
CCCCN(CCCC)C(=O)c1ncn2c(=O)n(C)nnc12 — IC50 (U-87 MG; cell growth or viability; resazurin; 7 days): 27000 nM
CC(=O)OCCOC(=O)[C@]1(C)CC[C@]2(C)CC[C@]3(C)C4=CC=C5C(=CC(=O)C(O)=C5C)[C@]4(C)CC[C@@]3(C)[C@@H]2C1 — IC50 (AGS; cell growth or viability; MTT; 48 h): 430 nM
Cc1cnc(NC2CCOCC2)nc1-n1cnc(C(=O)NC(CN)c2cc(F)cc(Cl)c2)c1 (stereo not drawn) — IC50 (JVM13; cell growth or viability; MTS): 2700 nM
CC1=C(O)C(=O)C=C2C1=CC=C1[C@@]2(C)CC[C@@]2(C)[C@@H]3C[C@](C)(C(=O)OCCCBr)CC[C@]3(C)CC[C@]12C — IC50 (AGS; cell growth or viability; MTT; 48 h): 360 nM
COc1ccc(C2=N[C@@H](c3ccc(Cl)cc3)[C@@H](c3ccc(Cl)cc3)N2C(=O)N2CCNC(=O)C2)c(OC(C)C)c1 — IC50 (DU-4475; cell growth or viability; MTS; 48 h): 4000 nM
CC1=C(O)C(=O)C=C2C1=CC=C1[C@@]2(C)CC[C@@]2(C)[C@@H]3C[C@](C)(C(=O)OCCCn4ccc5ccccc54)CC[C@]3(C)CC[C@]12C — IC50 (AGS; cell growth or viability; MTT; 48 h): 2100 nM
COc1cccc2c1C(=O)c1c(O)c3c(c(O)c1C2=O)C[C@@](O)(C(=O)CO)C[C@@H]3O[C@H]1C[C@H](N)[C@H](O)[C@H](C)O1 — IC50 (ChaGo-K-1; cell growth or viability; MTT; 48 h): 0.65 µg/mL
CCc1ccc(N2NC(=O)/C(=C/c3ccc(-c4ccc(S(=O)(=O)Nc5nccs5)cc4)o3)C2=O)cc1 — IC50 (MEF; cell growth or viability; MTT; 72 h): 50000 nM
CCCCCCCCCCCC(=O)Oc1c(C)c(O)c(C(=O)/C=C/c2ccccc2)c(OC)c1C — IC50 (KKU-M213; cell growth or viability; SRB; 72 h): > 50000 nM
Cn1nnc2c(C(=O)N3CCCC3)ncn2c1=O — IC50 (U-87 MG; cell growth or viability; resazurin; 7 days): 17000 nM
COc1c(C)c(OC)c2c(c1C)OC(c1ccccc1)CC2=O (stereo not drawn) — IC50 (KKU-M213; cell growth or viability; SRB; 72 h): > 50000 nM
C=CC(=O)Nc1cc(Nc2nccc(-c3cn(C)c4ccccc34)n2)c(OC)cc1N(C)CCN(C)C — IC50 (PC-9; cell growth or viability; ATP luminescence; 72 h): 4.3 nM
COc1cc(/C=C2\SC(=O)NC2=O)ccc1OCc1ccc(Cl)cc1Cl — IC50 (MEF; cell growth or viability; MTT; 72 h): 8600 nM
Cn1nnc2c(C(N)=O)ncn2c1=O — IC50 (IMR-32; cell growth or viability): 81600 nM
O=C1NC(=NCc2cccs2)S/C1=C\c1ccc2ncccc2c1 — IC50 (EKVX; cell growth or viability): > 10000 nM
Cc1cccc(-n2ncc(Br)c(Br)c2=O)c1 — IC50 (PC-9; cell growth or viability; resazurin; 96 h): 860 nM
CC1=C(O)C(=O)C=C2C1=CC=C1[C@@]2(C)CC[C@@]2(C)[C@@H]3C[C@](C)(C(=O)OCCCCCCO)CC[C@]3(C)CC[C@]12C — IC50 (AGS; cell growth or viability; MTT; 48 h): 360 nM
O=C(c1cc(Cc2n[nH]c(=O)c3ccccc23)ccc1F)N1CCN(C(=O)C2CC2)CC1 — IC50 (SK-OV-3; colony formation): 2630 nM
CC1=C(O)C(=O)C=C2C1=CC=C1[C@@]2(C)CC[C@@]2(C)[C@@H]3C[C@](C)(C(=O)OCCO)CC[C@]3(C)CC[C@]12C — IC50 (AGS; cell growth or viability; MTT; 48 h): 470 nM
C=C(C)C(=O)Nc1ccc(-c2c(-c3ccc(Oc4nccc(C)n4)c(F)c3)c3c(N)ncnc3n2C)cc1 — IC50 (JMSU-1; cell growth or viability; ATP luminescence; 96 h): 1060 nM
